Hits are enriched below; roughly 3.5% of the tested compounds scored in any of these assays.
TCR CD3 inh: inhibitors of human TCR-CD3 interaction, primary screen, biochemical, fluorescence, TAMRA-labeled TCR probe | inhibition, % at 9.4 µM | hit rate 0.37% among 360,000; in the data active = inhibition above about 19%;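 also: recombinant mutant TCR 2C K166C tagged with TAMRA read by polarization; 0% = receptor in buffer alone and 100% = receptor with positive control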
PRMT1 FP inh: PRMT1 methyltransferase inhibitors, primary screen, biochemical, fluorescence polarization | hit rate 1.3% among 370,000 | recombinant PRMT1, activity-based probe fluorescence polarization | Protein arginine N-methyltransferase 1 (Homo sapiens), Q99873 | inhibition, % at 2.79 µM;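 active = inhibition above about 21% made by adding two undisclosed values, limit read from the data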
Target sequence (Q99873 whole entry, looked up): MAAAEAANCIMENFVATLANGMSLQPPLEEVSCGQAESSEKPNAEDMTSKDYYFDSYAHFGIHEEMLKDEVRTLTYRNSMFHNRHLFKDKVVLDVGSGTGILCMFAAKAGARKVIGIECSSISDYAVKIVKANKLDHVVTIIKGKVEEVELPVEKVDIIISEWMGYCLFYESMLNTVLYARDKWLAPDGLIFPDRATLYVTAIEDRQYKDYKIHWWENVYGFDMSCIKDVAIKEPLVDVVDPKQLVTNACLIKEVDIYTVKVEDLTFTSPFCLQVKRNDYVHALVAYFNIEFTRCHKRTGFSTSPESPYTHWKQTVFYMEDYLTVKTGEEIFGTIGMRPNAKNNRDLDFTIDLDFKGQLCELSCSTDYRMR
HTRA1 inhibitor: HTRA1 serine protease inhibitors, primary screen, biochemical, fluorescence polarization, HTS; Q92743; recombinant HTRA1, FP-rhodamine activity-based probe; inhibition, % at 5.96 µM; hit rate 0.5% among 340,000; AID 504803, 2011; in the data active = inhibition above about 36%;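 also: 0% = enzyme with DMSO and 100% = wells lacking enzyme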
rCAG RNA binder: binders of r(CAG) RNA repeats, primary screen, biochemical, fluorescence; r(CAG) RNA repeat, TO-PRO-1 dye displacement fluorescence; inhibition, % at 3 µM; hit rate 1.3% among 370,000;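 active = inhibition above the plate cutoff, the mean of all test compounds on that plate plus 3 SD, cut at about 35% in these data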;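 also: 0% = DMSO alone and 100% = 100 µM mitoxantrone as full dye displacement; higher means more dye released from RNA so lower well fluorescence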
mABHD4 FP: ABHD4 inhibitors, primary screen, biochemical, fluorescence polarization, mouse | purified mABHD4, FP-Rh probe fluorescence polarization | inhibition, % at 8.92 µM | hit rate 0.54% among 370,000 | AID 720543, 2013;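 active = inhibition exceeding the mean over every tested compound plus 3 SD, cut at about 30% in these data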;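 also: 0% = plate median of compound wells and 100% = S159A mutant with DMSO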
Target sequence (Q8VD66 whole entry, looked up): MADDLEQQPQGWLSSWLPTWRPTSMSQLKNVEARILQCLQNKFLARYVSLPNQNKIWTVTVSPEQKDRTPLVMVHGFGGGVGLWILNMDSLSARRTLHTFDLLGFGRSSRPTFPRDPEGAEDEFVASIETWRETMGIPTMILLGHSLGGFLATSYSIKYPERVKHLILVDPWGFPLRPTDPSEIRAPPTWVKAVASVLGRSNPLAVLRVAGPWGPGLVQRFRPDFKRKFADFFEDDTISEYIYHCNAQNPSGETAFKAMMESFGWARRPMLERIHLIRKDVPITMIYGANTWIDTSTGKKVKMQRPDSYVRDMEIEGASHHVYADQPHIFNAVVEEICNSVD
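Assay system: mouse ABHD4 enzyme, wild type / Also added: fluorescent activity-based probe FP-Rh / Doses: single nominal dose of 8.92 µM, 0.89% DMSO final / Timing: 45 min compound pre-incubation plus 60 min probe step, 25 °C / Signal: FP readout, ex 525 nm / em 598 nm / Control set: S159A mutant/DMSO as 100%, compound-well median as 0%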
SIAE primary: human SIAE inhibitors, primary screen, biochemical, fluorescence polarization, FP-Rh probe, 1536-well HTS | inhibition, % at 9.66 µM | hit rate 0.69% among 370,000 | SIAE FP-Rh probe binding | Sialate O-acetylesterase (Homo sapiens), Q9HAT2;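 active = inhibition above a cutoff: mean of compounds within the control limits plus 3 SD of those, cut at about 17% in these data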;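 also: 0% = plate median of compound wells and 100% = probe without SIAE protein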
mABHD4 conf: ABHD4 inhibitors, retest, confirmation, biochemical, fluorescence polarization, mouse. shares compounds with mABHD4 FP. purified mABHD4, FP-Rh probe fluorescence polarization. inhibition, % at 8.92 µM. hit rate 55% among 1,800. AID 720658, 2013;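 active = mean inhibition across replicates above the hit cutoff set in the primary screen, cut at about 30% in these data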;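 also: 0% = wild-type ABHD4 with DMSO and 100% = catalytically dead S159A mutant with DMSO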
An asterisk follows results filed as active; x = not tested or not shown; ! = not active in a repeat.

SMILES	TCR CD3 inh	PRMT1 FP inh	HTRA1 inhibitor	rCAG RNA binder	mABHD4 FP	SIAE primary	mABHD4 conf
CCn1c2ccccc2c2cc(NC(=O)c3coc(=O)c(Br)c3)ccc21	-0.3	-6.7	x	4.6	8.3	8.0	x
CS(=O)(=O)OC12CCCN(C1)/C(=C/c1ccc(Cl)cc1)C2 (stereo not drawn)	x	0.4	x	3.3	3.1	7.1	x
CCOC(=O)[C@@]12CCC3=C1N(CCC3)C(=O)[C@H](CC(=O)NCc1cccc3ccccc13)C2	x	1.1	x	3.7	-0.8	-0.9	x
FC(F)(F)c1cc(CNC2CCC23CCCCC3)ccc1Cl (stereo not drawn)	x	4.4	x	x	4.7	-1.8	x
Cc1cccc(NS(=O)(=O)c2ccc(NS(=O)(=O)c3cccs3)cc2)c1	5.0	-2.1	0.1	28.9	-7.7	12.5	x
Cc1c(C(=O)O)cccc1-n1c(C)cc(/C=N/Nc2ccc([N+](=O)[O-])cn2)c1C	-3.7	10.7	13.7	25.9	29.6*	7.4	48.1*
COC(=O)[C@H](Cc1c[nH]c2ccccc12)NCc1cccc(B(O)O)c1	5.0	-1.2	2.2	3.4	77.3*	3.6	61.9*
COc1ccc(/C=N/NC(=O)C(=O)/C=C2\NC3(CCCC3)Cc3ccccc32)cc1	-1.6	2.8	-78.3	12.7	-22.9	-19.3	x
CC(C)(C)c1ccc(S(=O)(=O)/N=C2\C=C(NS(=O)(=O)c3ccccc3)C(=O)c3ccccc32)cc1	-1.9	-5.9	13.5	58.7*	36.2*	6.4	59.9*
C=CCNC(=O)c1onc(CSc2ccccc2)c1C(=O)O	-0.9	-2.2	-4.5	6.0	11.2	-0.9	x
CC(CNc1ccccc1O)C(=O)O (stereo not drawn)	-1.3	23.5*	5.5	5.5	33.7*	3.7	1.9
COc1cc(/C=C2/C(=N)N3C(=NC2=O)SN=C3S(C)(=O)=O)ccc1OS(=O)(=O)c1ccc(C)cc1	-2.2	-3.5	-12.5	32.2	-1.1	-12.9	x
Cc1nn(-c2ccccc2)c(N2CCCC2)c1/C=N/NC(=S)Nc1ccccc1C(F)(F)F	-2.3	-0.9	-1.9	7.8	54.1*	5.8	57.5*
Cc1cc(C(=O)O)ccc1-c1ccc(/C=C2\NC(=O)N(Cc3ccc(F)cc3)C2=O)o1	4.7	5.3	1.9	7.1	29.9*	3.7	78.1*
O=C(O)c1cccc2c1-c1ccccc1/C2=N\Nc1ccccc1	7.1	5.7	0.6	28.8	38.0*	1.8	23.1
CCNC(=S)NNC(=O)c1ccccn1	7.7	0.3	6.6	0.0	53.8*	-4.3	55.5*
COc1cc(/C=N/Nc2cccc3cccnc23)cc(OC)c1O	5.3	7.6	15.1	13.7	31.6*	-1.8	32.7*
CCN(Cc1ccccc1)C(=O)COC(=O)c1cc(S(=O)(=O)Nc2ccccc2OC)ccc1O	2.6	1.0	3.5	13.3	30.9*	-6.8	43.9*
O=C(N/N=C/C1CC=CCC1)c1ccccc1O (stereo not drawn)	10.7	1.6	-0.9	5.2	6.8	-3.7	x
CCCCNc1c(-c2cccc(-c3ccc(OC)cc3)c2)nc2ccc(C)cn12	6.5	0.2	-18.2	1.1	30.1*	4.9	35.4*
CCCCCCCCCCOC(=O)Cn1c(COc2ccccc2)[n+](C)c2ccccc21	2.5	-0.8	20.4	5.5	30.4*	0.1	33.1*
COc1cccc(CNc2cccc3cccnc23)c1O	-7.3	-0.6	34.2	6.1	34.1*	5.5	11.7
CCOc1ccccc1C1C(C(N)=O)=C(C)Nc2nc(CCCO)nn21 (stereo not drawn)	-5.0	1.1	-7.2	1.6	31.3*	-3.9	8.2
COc1ccc(-c2[nH]c(-c3ccccc3)nc2SCC(=O)NC2CCCC2)cc1	3.8	-1.3	-6.6	1.7	10.1	5.3	x
CCCN1C(=O)SC(CC(=O)Nc2ccc(C)cc2)C1=O (stereo not drawn)	-1.2	10.1	4.7	1.8	-0.1	-2.9	x
SMILES	TCR CD3 inh	PRMT1 FP inh	HTRA1 inhibitor	rCAG RNA binder	mABHD4 FP	SIAE primary	mABHD4 conf
Nc1ncnc2c1ncn2C1OC(C(=O)NC2CC2)C(O)C1O (stereo not drawn)	0.3	-4.2	4.8	1.6	4.3	-1.3	x
CCOC(=O)NC(=O)/C(C#N)=C\Nc1sccc1C(=O)OC	3.1	56.0*	26.7	-7.6	62.5*	7.9	-3.3
NC(N)=N/N=C(\N=Nc1ccccc1)c1ccc(Cl)cc1	-4.2	-8.3	29.0	14.2	43.7*	2.0	55.0*
Cc1ccc(Cc2c(-c3ccc(C)cc3)nc3ccc(Br)cn23)cc1	4.3	-0.1	-40.9	20.7	0.1	-4.5	x
COc1cccc(C2c3[nH]c4ccccc4c3C[C@H]3C(=O)N(c4ccccc4C(=O)N4CCC[C@H]4C(=O)O)C(=O)N23)c1 (stereo partly drawn)	9.6	0.1	-7.8	31.2	-13.4	-23.5	x
O=[N+]([O-])c1ccc(C=NNc2ccc(S(=O)(=O)O)cc2)cc1	3.8	1.9	10.7	11.1	33.4*	0.6	50.2*
CC(C)(C)c1ccc(-c2csc(N3CCC(C(N)=O)CC3)n2)cc1	x	2.0	x	x	34.7*	3.6	37.1*
C/C(=N\NC(=O)c1ccccc1)c1ccc(N2CCOCC2)cc1	7.8	-0.4	0.0	-2.2	71.0*	9.6	-13.4
C=CCn1c(SCc2c(Cl)cccc2Cl)nnc1-c1cccc(C)c1	x	0.1	x	1.2	3.9	-5.9	x
CN1C(=O)/C(=C\c2ccccc2OCc2ccccc2)SC1=S	4.0	1.7	0.2	3.2	-0.3	-1.3	x
O=C(N=Nc1c(O)[nH]c2ccc([N+](=O)[O-])cc12)c1ccccc1Cl	1.9	3.9	-4.2	1.2	6.6	-1.7	x
CCCCCCCCCCOC(=O)Cn1c(COc2ccc(Cl)cc2)[n+](C)c2ccccc21	1.4	4.8	34.2	10.7	35.2*	0.5	54.7*
O=C(/C=C/c1ccc([N+](=O)[O-])cc1)c1ccccc(=O)c1O	1.6	15.0	27.0	17.2	43.2*	14.2	12.4
CCOC(=O)c1c(C)oc2cc(Cl)c(O)c(CN(C)C)c12	-2.9	8.0	2.6	-5.6	-4.0	-5.1	x
COC(=O)[C@]12C[C@H](CC(=O)NCc3ccc(OC)c(OC)c3)C(=O)N(Cc3ccco3)C1=C[C@H](C(C)C)O[C@@H]2C1CC1	x	1.4	x	3.4	3.0	2.5	x
CC(C)=C1C2CCC1C1C(=O)N(c3ccc4c(c3)OCO4)C(=O)C21 (stereo not drawn)	-1.0	-2.8	8.0	-2.7	-0.4	-1.1	x
CC1(C)CC(=O)C=C(Nc2ccc(C(=O)O)c(O)c2)C1	3.4	10.0	-2.3	-1.9	32.4*	8.5	-2.1
CCCCNS(=O)(=O)/C=C/c1cc(C)ccc1CNC(=O)OC(C)(C)C	x	-4.5	x	-2.5	-10.3	7.7	x
Cc1cc(C(=O)O)ccc1-n1c(C)cc(/C=C(/C#N)C(=O)Nc2ccccc2)c1C	4.1	8.9	x	16.2	45.8*	-1.3	3.4
